pIC50: −log10 of the molar value. Calls of active or inactive are those of the source. The calls are words filed in the database; no cut-off is given here.

What is called pIC50 is the negative decadic logarithm of the IC50, by convention in mol/L. Read a low pIC50 as a large IC50. The inhibition is the share of the control response that was lost under treatment. What is called IC50 is the concentration needed to halve the response being measured. As a reminder, the T/C is the result in the treated group divided by that in the control group, in per cent.

Experiment [1] has as its system HT-29. The experiment in a line: Antiproliferative activity against human HT-29 cells after 72 hrs by MTT assay. The class given is functional, cell-based. Particulars: HT-29, 72 h. For orientation: Formazan colour is commonly taken as a measure of viable cells.
A further experiment has as its system AGS. The experiment in a line: Antiproliferative activity against human AGS cells after 72 hrs by MTT assay. The format is functional, cell-based.
The next experiment has as its system Thoracic aorta. The experiment in a line: Antiangiogenic activity in Sprague-Dawley rat thoracic aorta ring assessed as reduction in micro-vessel growth at 5 uM treated every day for 6 days by matrigel-based inverted microscopic analysis relative to control. The class given is functional, tissue-based. In a few lines:
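Aortas taken from 4–6-week-old Sprague–Dawley rats, cut into 1-mm rings and embedded in Matrigel. Rings held 30 min at 37 °C, 5% CO2, then treated daily for 6 days with compound or 0.5% DMSO vehicle. Microvessel outgrowth photographed on day 7 at ×200. Three independent experiments.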

For experiment [2], the target named is Histone deacetylase 1/2/3 (Homo sapiens) (UniProt Q13547+O15379+Q92769). Particulars: HeLa, at 100 nM.
Experiment [3] has as its target T1, Vascular endothelial growth factor receptor 2 (Homo sapiens, UniProt P35968). The experiment in a line: Inhibition of VEGFR-2 (unknown origin) at 0.2 uM after 40 mins by kinase-Glo assay relative to control. The gist of the method: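 VEGFR-2 tested at a single 200 nM concentration in a Kinase-Glo assay. Compound, kinase, substrate and ATP incubated 40 min at room temperature, then Kinase-Glo reagent added for 15 min and luminescence read. Inhibition rate reported. Replicates n ≥ 2.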

The subject of a further experiment is ACHN. As to the kind of experiment: Antiproliferative activity against human ACHN cells after 72 hrs by MTT assay. The format is functional, cell-based.
For another experiment, the target named is Histone deacetylase. The format is protein assay, Homo sapiens.
For experiment [4], the target named is Fibroblast growth factor receptor 1 (Homo sapiens, UniProt P11362). The experiment in a line: Inhibition of FGFR1 (unknown origin) after 40 mins by kinase-Glo assay. (Kinase-Glo reads ATP consumption through a luciferase reaction.)
Experiment [5] concerns the target Mast/stem cell growth factor receptor Kit (Homo sapiens, UniProt P10721). As to the kind of experiment: Inhibition of C-kit (unknown origin) after 40 mins by kinase-Glo assay. In a few lines: (§1)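 Kinase-Glo luminescent assay run by a contract lab. Compound, kinase, substrate and ATP diluted in kinase buffer and incubated 40 min at room temperature. IC50 obtained by nonlinear regression of normalized dose–response.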

The target of experiment [6] is T1, Vascular endothelial growth factor receptor 2. The experiment in a line: Inhibition of VEGF-stimulated VEGFR2 phosphorylation in human HUVEC cells at 100 nM preincubated for 2 hrs followed by VEGF stimulation by Western blot analysis. The class given is cell-based. In a few lines:
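HUVECs pretreated 2 h with compound or DMSO, then stimulated with VEGF (50 ng/ml). Cells lysed in ice-cold RIPA and protein measured by BCA. Lysates run on SDS-PAGE and immunoblotted for phospho-VEGFR-2, with total VEGFR-2 as loading control. Detection by ECL.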
A general note: In western blotting, separated proteins are transferred to a membrane and probed.

The next experiment concerns MDA-MB-231. As to the kind of experiment: Antiproliferative activity against human MDA-MB-231 cells after 72 hrs by MTT assay. The format is functional, cell-based. As to conditions: MDA-MB-231, 72 h.
A further experiment relates to MOLT-4. As to the kind of experiment: Antiproliferative activity against human MOLT4 cells after 72 hrs by MTT assay. The class given is functional, cell-based. As to conditions: MOLT-4, 72 h.
A further experiment deals with KG-1. The experiment in a line: Antiproliferative activity against human KG1 cells after 72 hrs by MTT assay. The format is functional, cell-based. As to conditions: KG-1, 72 h.
In experiment [7] the target is T1, Vascular endothelial growth factor receptor 2. As to the kind of experiment: Inhibition of VEGFR-2 (unknown origin) after 40 mins by kinase-Glo assay. In a few lines: as §1
In another experiment the test system is K562. As to the kind of experiment: Antiproliferative activity against human K562 cells after 72 hrs by MTT assay. The format is functional, cell-based. Particulars: K562, 72 h.
In experiment [8] the target is Macrophage colony-stimulating factor 1 receptor (Homo sapiens, UniProt P07333). As to the kind of experiment: Inhibition of C-fms (unknown origin) after 40 mins by kinase-Glo assay.
Macrophage colony-stimulating factor 1 receptor, sequence (P07333 whole entry): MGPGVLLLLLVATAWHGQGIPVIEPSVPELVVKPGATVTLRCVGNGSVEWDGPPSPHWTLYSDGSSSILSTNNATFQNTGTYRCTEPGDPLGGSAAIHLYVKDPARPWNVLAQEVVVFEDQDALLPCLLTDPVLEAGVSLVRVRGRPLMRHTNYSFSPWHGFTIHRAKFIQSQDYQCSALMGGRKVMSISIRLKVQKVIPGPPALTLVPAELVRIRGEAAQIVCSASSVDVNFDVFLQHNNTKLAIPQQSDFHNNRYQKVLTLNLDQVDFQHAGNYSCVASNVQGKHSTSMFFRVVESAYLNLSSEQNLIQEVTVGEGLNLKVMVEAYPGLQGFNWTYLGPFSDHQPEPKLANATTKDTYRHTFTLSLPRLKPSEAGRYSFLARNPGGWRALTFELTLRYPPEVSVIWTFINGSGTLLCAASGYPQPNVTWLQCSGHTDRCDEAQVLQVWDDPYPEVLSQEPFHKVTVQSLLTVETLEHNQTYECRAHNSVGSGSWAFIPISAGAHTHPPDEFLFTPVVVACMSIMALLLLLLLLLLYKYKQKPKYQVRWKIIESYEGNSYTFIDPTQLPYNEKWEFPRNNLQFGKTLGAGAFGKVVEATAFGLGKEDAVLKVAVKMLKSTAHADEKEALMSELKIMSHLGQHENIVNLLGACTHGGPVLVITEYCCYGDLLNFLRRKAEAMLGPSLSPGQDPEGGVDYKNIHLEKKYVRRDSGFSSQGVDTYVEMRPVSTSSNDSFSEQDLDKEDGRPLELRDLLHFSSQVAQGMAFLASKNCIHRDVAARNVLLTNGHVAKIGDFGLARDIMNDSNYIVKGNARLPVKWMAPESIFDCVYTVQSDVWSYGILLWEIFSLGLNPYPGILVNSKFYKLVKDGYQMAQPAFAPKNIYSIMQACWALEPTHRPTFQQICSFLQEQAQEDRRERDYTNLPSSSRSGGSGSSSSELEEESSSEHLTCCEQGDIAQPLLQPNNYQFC
Experiment [9] deals with Protein deacetylase HDAC6 (Homo sapiens, UniProt Q9UBN7). The experiment in a line: Inhibition of HDAC6 (unknown origin) using fluorogenic Boc-Lys(acetyl)-AMC as substrate preincubated for 5 mins followed by substrate addition measured after 30 mins by fluorescence-based assay.
Protein deacetylase HDAC6, sequence (Q9UBN7 whole entry): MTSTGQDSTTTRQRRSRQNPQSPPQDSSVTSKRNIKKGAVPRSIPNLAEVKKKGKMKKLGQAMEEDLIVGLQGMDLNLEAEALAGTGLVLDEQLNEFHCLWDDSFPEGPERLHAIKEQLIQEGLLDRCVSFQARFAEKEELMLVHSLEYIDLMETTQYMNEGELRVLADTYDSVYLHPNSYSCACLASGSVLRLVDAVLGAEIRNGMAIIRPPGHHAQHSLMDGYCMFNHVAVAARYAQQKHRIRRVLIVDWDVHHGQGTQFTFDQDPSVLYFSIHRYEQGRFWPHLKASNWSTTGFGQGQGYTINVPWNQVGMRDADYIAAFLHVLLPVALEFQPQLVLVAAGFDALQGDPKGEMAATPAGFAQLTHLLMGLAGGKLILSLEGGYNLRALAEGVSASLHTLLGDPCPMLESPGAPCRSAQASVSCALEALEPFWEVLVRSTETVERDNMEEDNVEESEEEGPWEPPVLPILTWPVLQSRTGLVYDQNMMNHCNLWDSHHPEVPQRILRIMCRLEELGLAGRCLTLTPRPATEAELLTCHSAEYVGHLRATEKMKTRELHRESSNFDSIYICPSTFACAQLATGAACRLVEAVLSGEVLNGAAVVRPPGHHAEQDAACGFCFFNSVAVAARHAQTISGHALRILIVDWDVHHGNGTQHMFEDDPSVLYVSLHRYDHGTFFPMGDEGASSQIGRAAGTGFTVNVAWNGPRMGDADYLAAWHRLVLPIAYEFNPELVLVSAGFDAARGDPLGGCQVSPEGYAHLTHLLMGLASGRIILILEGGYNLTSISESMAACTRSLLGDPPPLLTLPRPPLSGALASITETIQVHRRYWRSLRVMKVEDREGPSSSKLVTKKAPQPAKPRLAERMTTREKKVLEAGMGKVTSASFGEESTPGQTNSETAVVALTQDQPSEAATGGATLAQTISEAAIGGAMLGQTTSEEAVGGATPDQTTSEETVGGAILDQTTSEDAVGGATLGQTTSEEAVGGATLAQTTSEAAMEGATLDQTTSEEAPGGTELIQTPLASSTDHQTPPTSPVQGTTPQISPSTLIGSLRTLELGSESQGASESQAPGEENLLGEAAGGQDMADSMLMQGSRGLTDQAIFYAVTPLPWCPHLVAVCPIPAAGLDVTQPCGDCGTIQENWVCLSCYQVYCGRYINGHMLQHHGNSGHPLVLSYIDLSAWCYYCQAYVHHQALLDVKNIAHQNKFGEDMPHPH
A further experiment deals with Histone deacetylase 2 (Homo sapiens, UniProt Q92769).
The next experiment concerns PC-3. As to the kind of experiment: Antiproliferative activity against human PC3 cells after 72 hrs by MTT assay. Particulars: PC-3, 72 h. The class given is functional, cell-based.
The subject of another experiment is HT-1080. As to the kind of experiment: Antiproliferative activity against human HT1080 cells after 72 hrs by MTT assay. Particulars: HT-1080, 72 h. The format is functional, cell-based.
Experiment [10] has as its system HUVEC. The experiment in a line: Cytotoxicity activity against HUVEC after 72 hrs by MTT assay. The class given is cell-based. Particulars: Homo sapiens. The gist of the method:
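HUVECs kept in RPMI1640 with 10% FBS at 37 °C, 5% CO2. Cells seeded the day before, grown 12 h, then exposed to a range of compound concentrations for 72 h. Then 0.5% MTT added for 4 h, formazan dissolved in DMSO, and absorbance read at 570 nm.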

A further experiment deals with Histone deacetylase 8 (Homo sapiens, UniProt Q9BY41). The experiment in a line: Inhibition of HDAC8 (unknown origin) using fluorogenic Boc-Lys(trifluoroacetyl)-AMC as substrate preincubated for 5 mins followed by substrate addition measured after 30 mins by fluorescence-based assay.
Histone deacetylase 8, sequence (Q9BY41 whole entry): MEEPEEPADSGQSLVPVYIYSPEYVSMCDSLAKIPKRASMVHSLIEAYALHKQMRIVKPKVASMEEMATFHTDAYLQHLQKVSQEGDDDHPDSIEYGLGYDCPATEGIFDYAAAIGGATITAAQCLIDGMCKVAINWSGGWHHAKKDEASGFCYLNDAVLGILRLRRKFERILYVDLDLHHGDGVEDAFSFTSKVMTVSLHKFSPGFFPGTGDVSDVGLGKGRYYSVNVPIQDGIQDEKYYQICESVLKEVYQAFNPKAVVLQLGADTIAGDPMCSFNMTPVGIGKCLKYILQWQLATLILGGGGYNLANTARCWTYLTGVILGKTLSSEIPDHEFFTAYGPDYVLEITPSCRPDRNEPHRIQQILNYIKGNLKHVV
Experiment [11] has as its target Vascular endothelial growth factor receptor 1 (Homo sapiens, UniProt P17948). The experiment in a line: Inhibition of VEGFR-1 (unknown origin) after 40 mins by kinase-Glo assay. In a few lines: as §1
In another experiment the test system is HeLa. As to the kind of experiment: Antiproliferative activity against human HeLa cells after 72 hrs by MTT assay. The format is functional, cell-based.
The subject of experiment [12] is HUVEC. As to the kind of experiment: Antiangiogenic activity in human HUVEC cells assessed as reduction in capillary-like tubular network formation at 0.1 uM after 6 hrs by phase-contrast microscopy. The class given is functional, cell-based. In a few lines:
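HUVECs trypsinized and seeded at 40000/well on Matrigel polymerized 0.5 h at 37 °C. Cells held 6 h at 37 °C in M199 with 5% FBS, with compound or DMSO. Tube formation viewed and photographed by phase-contrast microscopy at 200 magnification. Three independent experiments.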

In experiment [13] the target is Platelet-derived growth factor receptor beta (Homo sapiens, UniProt P09619). As to the kind of experiment: Inhibition of PDGFRbeta (unknown origin) after 40 mins by kinase-Glo assay. In a few lines:
as §1

The test system of another experiment is HEL. As to the kind of experiment: Antiproliferative activity against human HEL cells after 72 hrs by MTT assay. The format is functional, cell-based.
For experiment [14], the target named is Vascular endothelial growth factor receptor 3 (Homo sapiens, UniProt P35916). As to the kind of experiment: Inhibition of VEGFR-3 (unknown origin) after 40 mins by kinase-Glo assay.
Experiment [15] relates to HT-29. The experiment in a line: Antitumor activity against human HT-29 cells xenografted in BALB/c nu mouse assessed as tumor growth level at 100 mg/kg, po administered for 25 consecutive days measured every 3 days during compound dosing relative to control. The format is functional. In a few lines:
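HT-29 cells (1×10^7) implanted s.c. in right flank of male BALB/c-nu mice aged 5–6 weeks. At about 100 mm³ (day 10), mice randomized 6 per group and dosed orally for 25 consecutive days. Controls received PBS with 5% DMSO. T/C is mean RTV (Vt/V0) treated over control. TGI taken from final tumor weights. Student's two-tailed t test.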

T1 sequence (P35968 whole entry): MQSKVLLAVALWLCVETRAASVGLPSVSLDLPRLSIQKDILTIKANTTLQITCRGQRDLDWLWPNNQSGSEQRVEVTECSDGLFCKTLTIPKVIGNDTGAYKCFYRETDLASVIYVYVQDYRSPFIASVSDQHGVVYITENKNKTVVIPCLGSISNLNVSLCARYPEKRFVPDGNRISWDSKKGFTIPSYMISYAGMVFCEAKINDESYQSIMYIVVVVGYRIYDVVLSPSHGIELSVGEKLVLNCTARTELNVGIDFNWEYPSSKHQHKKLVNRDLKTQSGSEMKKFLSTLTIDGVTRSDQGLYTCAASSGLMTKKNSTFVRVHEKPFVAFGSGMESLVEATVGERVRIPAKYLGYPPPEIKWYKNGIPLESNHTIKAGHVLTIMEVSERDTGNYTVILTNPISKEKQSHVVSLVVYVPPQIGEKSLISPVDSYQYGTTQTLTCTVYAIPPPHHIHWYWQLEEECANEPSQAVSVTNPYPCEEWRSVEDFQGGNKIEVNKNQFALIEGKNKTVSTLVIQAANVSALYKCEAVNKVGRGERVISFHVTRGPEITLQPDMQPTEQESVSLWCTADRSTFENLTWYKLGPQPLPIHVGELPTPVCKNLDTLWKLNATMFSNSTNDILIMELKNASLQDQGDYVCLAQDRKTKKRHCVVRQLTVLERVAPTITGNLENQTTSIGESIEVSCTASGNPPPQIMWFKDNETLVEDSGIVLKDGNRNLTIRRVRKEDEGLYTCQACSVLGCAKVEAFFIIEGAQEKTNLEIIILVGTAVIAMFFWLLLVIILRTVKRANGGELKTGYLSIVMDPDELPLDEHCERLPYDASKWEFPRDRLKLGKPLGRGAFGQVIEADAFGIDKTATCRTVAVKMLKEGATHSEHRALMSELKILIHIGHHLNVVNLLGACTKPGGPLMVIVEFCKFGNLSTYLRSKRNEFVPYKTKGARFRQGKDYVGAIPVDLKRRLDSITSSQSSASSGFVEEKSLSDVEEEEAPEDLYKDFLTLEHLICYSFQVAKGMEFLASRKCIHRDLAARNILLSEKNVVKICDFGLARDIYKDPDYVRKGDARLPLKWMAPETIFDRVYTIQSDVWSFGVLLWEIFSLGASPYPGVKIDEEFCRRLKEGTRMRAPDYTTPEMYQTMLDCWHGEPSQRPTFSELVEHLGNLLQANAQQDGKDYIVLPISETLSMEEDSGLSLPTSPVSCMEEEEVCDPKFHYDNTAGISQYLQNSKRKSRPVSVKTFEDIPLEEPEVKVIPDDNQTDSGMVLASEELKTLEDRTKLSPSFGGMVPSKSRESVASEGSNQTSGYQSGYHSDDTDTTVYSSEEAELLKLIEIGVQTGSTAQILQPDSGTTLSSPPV
Platelet-derived growth factor receptor beta, sequence (P09619 whole entry): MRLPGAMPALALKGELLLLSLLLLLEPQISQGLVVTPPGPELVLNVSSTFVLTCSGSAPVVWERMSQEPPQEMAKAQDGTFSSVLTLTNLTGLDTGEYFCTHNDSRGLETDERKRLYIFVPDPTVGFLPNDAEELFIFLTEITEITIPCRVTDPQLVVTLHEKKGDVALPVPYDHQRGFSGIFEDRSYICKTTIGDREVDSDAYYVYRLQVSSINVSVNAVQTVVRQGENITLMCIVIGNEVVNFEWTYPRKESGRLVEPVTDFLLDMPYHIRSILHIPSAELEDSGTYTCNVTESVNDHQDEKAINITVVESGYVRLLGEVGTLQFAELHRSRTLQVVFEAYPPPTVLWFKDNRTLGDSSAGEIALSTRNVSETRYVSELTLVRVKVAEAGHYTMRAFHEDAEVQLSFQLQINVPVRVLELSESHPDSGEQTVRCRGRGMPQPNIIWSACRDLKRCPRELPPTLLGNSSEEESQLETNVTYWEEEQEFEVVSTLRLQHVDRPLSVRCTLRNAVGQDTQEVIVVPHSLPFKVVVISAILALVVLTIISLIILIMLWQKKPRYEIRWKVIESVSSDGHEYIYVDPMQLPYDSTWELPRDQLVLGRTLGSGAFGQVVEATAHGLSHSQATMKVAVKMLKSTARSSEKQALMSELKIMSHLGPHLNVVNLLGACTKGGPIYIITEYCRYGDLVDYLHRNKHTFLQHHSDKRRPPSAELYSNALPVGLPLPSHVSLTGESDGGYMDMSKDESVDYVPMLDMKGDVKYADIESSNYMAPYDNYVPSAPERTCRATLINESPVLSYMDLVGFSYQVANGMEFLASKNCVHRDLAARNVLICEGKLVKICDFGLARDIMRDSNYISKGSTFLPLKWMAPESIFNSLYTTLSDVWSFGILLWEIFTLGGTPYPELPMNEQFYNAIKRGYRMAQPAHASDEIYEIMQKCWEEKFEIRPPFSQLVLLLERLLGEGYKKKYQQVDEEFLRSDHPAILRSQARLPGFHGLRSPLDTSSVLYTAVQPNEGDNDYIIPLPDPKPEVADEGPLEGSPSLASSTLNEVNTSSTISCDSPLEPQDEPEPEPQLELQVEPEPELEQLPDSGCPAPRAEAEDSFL

Regarding `Cc1c2ccc(N(C)c3ccnc(Nc4ccc(C(=O)NCCCCCCC(=O)NO)cc4)n3)cc2nn1C`, the pIC50 was 5.60 in the experiment with HT-29 [1]; 5.35 in the experiment on AGS; less than 5.30 with ACHN; 6.39 in experiment [4]; 6.79 in [5]; 5.53 with MDA-MB-231. Besides, the pIC50 in the experiment with MOLT-4 is 6.51; with KG-1, 5.80; in experiment [7] it was 7.34; in the experiment with K562, 6.00; in experiment [8], 6.24; in experiment [9], 7.14. Besides, the pIC50 against Histone deacetylase 2 was 6.42; in the experiment on PC-3, 5.77; in the experiment on HT-1080 it was 5.71; in the experiment on HUVEC [10] it was 4.68; on Histone deacetylase 8 it was 5.78; in experiment [11] it was 7.46. Besides, the negative-log IC50 (pIC50) in the experiment on HeLa is 5.36; in [13] it was 6.95; with HEL, 5.55; in [14], 6.95. Further, the outcome in the experiment on Thoracic aorta and with HUVEC [12] was Active. Besides, the inhibition result in experiment [2] and in experiment [6] was “Active” throughout. This compound showed an inhibition in experiment [3] of 93%. This compound also yielded an IC50 at Histone deacetylase of 3.3 nM.

As to `O=C(CCCCCCC(=O)Nc1ccccc1)NO` [VORINOSTAT], the inhibition result in experiment [6] was “inactive”. The T/C with HT-29 [15] is recorded as 66%.

Values taken from ChEMBL document CHEMBL4190394, “Discovery of Novel Pazopanib-Based HDAC and VEGFR Dual Inhibitors Targeting Cancer Epigenetics and Angiogenesis Simultaneously” (J Med Chem, 2018).
